Test results as given in ChEMBL document CHEMBL1130878 (Bioorg Med Chem Lett, 1998).

Experiments:
[1] = organism: Rattus norvegicus; assay: Compound was evaluated for the functional assay performed by obtaining ET-1 concentration-response curves [pA2(ETA)] in isolated rat aortic rings; conditions: Aorta, read-out: pA2 (converted)
Method in brief: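 Functional ETA assay: ET-1 concentration-response curves in isolated rat aortic rings with the endothelium removed. Antagonism is expressed as pA2.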

[2] = molecular target: T1, Endothelin-1 receptor (Rattus norvegicus, UniProt P26684); assay: In vitro ability to inhibit specific [125I]ET1 binding to rat aorta membranes Endothelin A receptor; assay type: tissue-based
T1 sequence (P26684 whole entry): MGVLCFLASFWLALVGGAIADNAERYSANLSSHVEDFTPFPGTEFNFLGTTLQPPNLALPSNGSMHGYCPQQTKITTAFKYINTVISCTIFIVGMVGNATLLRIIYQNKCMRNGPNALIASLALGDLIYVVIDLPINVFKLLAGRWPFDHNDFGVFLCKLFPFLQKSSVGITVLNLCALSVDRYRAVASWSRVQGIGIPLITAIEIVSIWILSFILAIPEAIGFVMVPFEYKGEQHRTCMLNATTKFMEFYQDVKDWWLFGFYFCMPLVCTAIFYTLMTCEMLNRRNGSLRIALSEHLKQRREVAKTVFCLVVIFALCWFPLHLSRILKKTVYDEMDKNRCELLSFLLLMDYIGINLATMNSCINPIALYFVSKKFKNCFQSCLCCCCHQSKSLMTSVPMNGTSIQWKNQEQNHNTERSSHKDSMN

[3] = molecular target: T2, Endothelin receptor type B (Sus scrofa, UniProt P35463); assay: In vitro ability to inhibit specific [125I]ET1 binding to porcine kidney (inner medulla) membranes Endothelin B receptor
T2 sequence (P35463 whole entry): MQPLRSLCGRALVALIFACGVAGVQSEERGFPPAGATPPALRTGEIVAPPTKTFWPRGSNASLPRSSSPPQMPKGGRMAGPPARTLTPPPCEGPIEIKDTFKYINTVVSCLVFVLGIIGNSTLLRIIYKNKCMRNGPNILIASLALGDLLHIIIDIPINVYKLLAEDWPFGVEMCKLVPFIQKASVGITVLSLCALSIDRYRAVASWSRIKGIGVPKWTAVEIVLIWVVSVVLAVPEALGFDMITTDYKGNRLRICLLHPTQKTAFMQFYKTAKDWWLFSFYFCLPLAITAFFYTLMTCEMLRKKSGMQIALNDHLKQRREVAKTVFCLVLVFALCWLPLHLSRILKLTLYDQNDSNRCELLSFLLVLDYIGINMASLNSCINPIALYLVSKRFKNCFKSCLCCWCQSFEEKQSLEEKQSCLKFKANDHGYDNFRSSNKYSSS

Structure (SMILES) | Kb [1] | IC50 [2] | IC50 [3]
COc1ccc(C(=O)/C(Cc2ccccc2)=C(\C(=O)O)c2ccc3nsnc3c2)cc1 | 25.1 nM | 26 nM | 1200 nM
COc1ccc(C(=O)/C(Cc2ccc3c(c2)OCO3)=C(\C(=O)O)c2ccc3nsnc3c2)cc1 | – | 66 nM | 1500 nM
COc1cc(C/C(C(=O)c2ccc3c(c2)CCO3)=C(/C(=O)O)c2ccc3nsnc3c2)cc(OC)c1OC | – | 28 nM | 460 nM
